According to article PMC8819215 (Iranian Journal of Public Health, 2021):
Like-named read-outs stand apart in the source and are kept apart here.

What was measured:
parasites = settings: cited from earlier work
L. major promastigotes = assay: Promastigote growth inhibition; assay type: cell-based, Leishmania major
Procedure, shortened: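 Stationary-phase (5 d) L. major MRHO/IR/75/ER promastigotes (1×10^6) were grown at 26 °C in RPMI-1640 with 10% heat-inactivated FCS, pH 7.4. They received TBO (7.8–500 μg/ml) plus 630 nm LED irradiation. MTT at 570 nm was read at 2, 24 and 48 h, as % of untreated OD. IC50 came from dose-response curves, triplicates. SI = macrophage CC50/promastigote IC50.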

[1] = system: J774A.1 macrophages cell line; assay: Cytotoxicity; assay type: cell-based, mice
L. braziliensis [2] = settings: 10 μg/ml TBO; cited from earlier work
L. major = settings: cited from earlier work
L. braziliensis [3] = settings: in-vitro; cited from earlier work

Q: For `CN(C)c1ccc2nc3ccc(=[N+](C)C)cc-3sc2c1` [MB, methylene blue], which “decrease of parasites viability” value (parasites; PDT) is on record?
A: more than 70%

Q: And the “decrease of parasites viability” value (parasites; in the dark, higher concentration of MB)?
A: up to 50%

Q: What does the source list for `Cc1cc2nc3ccc(N(C)C)cc3[s+]c2cc1N.[Cl-]` [TBO, Toluidine Blue O]?
A: decrease in viability (L. major promastigotes; PDT, three highest concentrations, after 24 h): more than 70%; toxicity to parasites (L. major promastigotes; dark group (no PDT), highest concentrations): intermediate toxicity; toxicity to macrophages compared to glucantime (positive control) [1]: less toxicity; cytotoxicity to J774.A1 macrophages ([1]; dark group): no cytotoxic; parasite viability (L. braziliensis [2]): significantly reduced

Q: With Aluminum phthalocyanine as the molecule, how does the phototoxicity (L. major; 10.0μM concentration and 10 J/cm^2 irradiation) read?
A: phototoxic

Q: Which “elimination of parasites by PDT” value (L. braziliensis [3]) does the source give for aluminum phthalocyanine tetra sulfonate here?
A: effectively eliminated

Q: And the “elimination of parasites by PDT” value (L. major; in-vitro)?
A: effectively eliminated
